We go through 8 compounds from ChEMBL document CHEMBL1152760, “Synthesis and bioevaluation of omega-N-amino analogs of B13” (Bioorg Med Chem, 2009).

Experiment [1] relates to MCF7. In words: Increase in endogenous C16-ceramide level in human MCF7 cells at 10 uM after 2 hrs by LC/MS analysis relative to control. Format: functional. In short, it runs like this:
(§1)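 MCF7 cells treated with 10μM compound for 2 h. Endogenous ceramide species and sphingosine were measured in a Bligh & Dyer lipid extract and normalized to phospholipid phosphate (pmol/nmol Pi). Results are given as % of control, each dose in duplicate.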

For experiment [2], the system named is MCF7. The experiment is described as follows: Cytotoxicity against human MCF7 cells after 48 hrs by MTT assay. Type of experiment: functional, cell-based. The following applies: for IC50: MCF7, 48 h. In short, it runs like this: (§2)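 MCF7 cells (RPMI 1640, 10% FBS) seeded at 5 × 10^3 per well and left overnight to attach. Compounds in DMSO (<0.1%) added at 0.78–100 μM for 48 h (or 72 h), then MTT read-out. Viability is Ad/Ac × 100 against untreated controls, with 5 replicates per dose and two independent experiments. IC50 is the concentration giving 50% growth inhibition.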

In experiment [3] the target is T1, Acid ceramidase (Homo sapiens) (UniProt Q13510).
T1 sequence (whole entry): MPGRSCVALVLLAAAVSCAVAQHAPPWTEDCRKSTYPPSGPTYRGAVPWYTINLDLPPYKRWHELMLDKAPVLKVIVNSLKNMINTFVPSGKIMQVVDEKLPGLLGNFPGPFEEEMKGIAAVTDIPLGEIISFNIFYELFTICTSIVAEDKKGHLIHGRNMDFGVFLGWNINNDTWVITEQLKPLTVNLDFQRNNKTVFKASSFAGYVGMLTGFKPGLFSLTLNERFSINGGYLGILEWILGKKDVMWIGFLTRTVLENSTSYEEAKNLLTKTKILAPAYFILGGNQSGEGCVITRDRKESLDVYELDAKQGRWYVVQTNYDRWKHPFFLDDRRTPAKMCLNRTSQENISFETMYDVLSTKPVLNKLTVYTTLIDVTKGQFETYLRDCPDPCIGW
In words: Inhibition of acid ceramidase in human MCF7 cell lysate at 50 uM by scintillation counting. Format: cell-free. In short, it runs like this: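 MCF7 lysate prepared in pH 4.5 acetate buffer (5mM MgCl2, 1mM EDTA, 0.5% Triton X-100) served as the enzyme source. Substrate was [3H]C16-ceramide in Triton/cholate, dried down with compound from ethanol stock. The reaction was run at final pH about 4.2 and 37°C for 1 h, then stopped with Dole's reagent. Released [3H]palmitic acid was counted by scintillation. Duplicates, reported as % control.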

Experiment [4] concerns MCF7. The experiment is described as follows: Increase in endogenous total ceramide level in human MCF7 cells at 10 uM after 2 hrs by LC/MS analysis relative to control. Type of experiment: functional. In short, it runs like this:
as §1

Experiment [5] deals with MCF7. In words: Decrease in endogenous sphingosine level in human MCF7 cells at 10 uM after 2 hrs by LC/MS analysis relative to control. Format: functional. On the set-up: scale not given: the % may be the effect or the level left. The gist of the method:
as §1

For experiment [6], the system named is MCF7. In words: Increase in endogenous C14-ceramide level in human MCF7 cells at 10 uM after 2 hrs by LC/MS analysis relative to control. Type of experiment: functional. In short, it runs like this: as §1
Experiment [7] has as its system MCF7. The experiment is described as follows: Increase in endogenous C18-ceramide level in human MCF7 cells at 10 uM after 2 hrs by LC/MS analysis relative to control. Format: functional. In short, it runs like this:
as §1

For experiment [8], the system named is MCF7. In words: Induction of lysosomal destabilization in human MCF7 cells assessed as reduction in stability at 10 uM after 1 to 5 hrs by FACS. Format: functional. Set-up: scale not given: the % may be the effect or the level left. In short, it runs like this:
(§3)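 MCF7 cells seeded at 5 × 10^5 per well overnight, then moved to fresh 2% FBS medium with compound in DMSO or DMSO alone at 37°C for 1 and 5 h. 200nM LysoTracker Red was added for 30 min, and cells were trypsinized, washed and analysed by FACS (564–606nm, ≥10,000 events). A fall in fluorescence indicates a rise in lysosomal pH. Triplicates, reported as % control.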
In general terms: Flow cytometry measures light scatter and fluorescence of single cells or particles in a stream.

Experiment [9] relates to MCF7. The experiment is described as follows: Induction of apoptosis in human MCF7 cells at 5 uM after 24 hrs. Format: functional, cell-based. The settings on record: MCF7, 24 h.
In experiment [10] the target is T1, Acid ceramidase (Homo sapiens). The experiment is described as follows: Inhibition of acid ceramidase in human MCF7 cells at 10 uM after 2 hrs by scintillation counting. Format: cell-based. In short, it runs like this: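 MCF7 cells were treated with 10μM compound for 2 h, scraped and lysed in acidic buffer. Acid ceramidase activity in the lysate was assayed with [3H]C16-ceramide at pH about 4.2, 37°C for 1 h, counting released [3H]palmitic acid. Duplicates, reported as % control.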

Experiment [11] relates to MCF7. In words: Increase in endogenous C24-ceramide level in human MCF7 cells at 10 uM after 2 hrs by LC/MS analysis relative to control. Format: functional. In short, it runs like this:
as §1

Experiment [12] deals with MCF7. The experiment is described as follows: Increase in endogenous C24:1-ceramide level in human MCF7 cells at 10 uM after 2 hrs by LC/MS analysis relative to control. Format: functional. In short, it runs like this:
as §1

Experiment [13] relates to MCF7. The experiment is described as follows: Increase in endogenous sphingosine level in human MCF7 cells at 10 uM after 2 hrs by LC/MS analysis relative to control. Format: functional. In short, it runs like this:
as §1

Experiment [14] has as its system MCF7. In words: Induction of apoptosis in human MCF7 cells assessed as increase in caspase 3/7 activity at 10 uM after 24 hrs. Type of experiment: functional. In short, it runs like this: (§4)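 MCF7 cells seeded at 5 × 10^3 per well overnight, then given vehicle or compound at the indicated concentrations. After 8 h and 24 h, caspase 3/7 activity was measured with the Apo-ONE homogeneous kit (fluorescence, ex 485/em 520 nm). Data are mean ±SD.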

The subject of experiment [15] is MCF7. In words: Cytotoxicity against human MCF7 cells after 72 hrs by MTT assay. Type of experiment: functional, cell-based. The following applies: MCF7, 72 h. In short, it runs like this: as §2
On the technique in general: Tetrazolium assays rely on reduction of a dye to a coloured formazan, in cell work by metabolically active cells.

Experiment [16] relates to MCF7. In words: Induction of lysosomal destabilization in human MCF7 cells assessed as reduction in stability at 10 uM after 1 hr by FACS. Format: functional. Set-up: scale not given: the % may be the effect or the level left. In short, it runs like this: as §3
In experiment [17] the test system is MCF7. In words: Induction of lysosomal destabilization in human MCF7 cells assessed as reduction in stability at 10 uM after 5 hrs by FACS. Format: functional, cell-based. In short, it runs like this:
as §3

Experiment [18] concerns MCF7. In words: Induction of apoptosis in human MCF7 cells assessed as increase in caspase 3/7 activity after 24 hrs. Type of experiment: functional, cell-based. The gist of the method: as §4

The structures appear in SMILES notation. Calls of active or inactive are those of the source. No cut-off for these calls is given here.

By IC50 is commonly meant the concentration that gives 50% inhibition. The term inhibition denotes the percentage by which the read-out fell short of the control. For `CCCCCCCCNCCCCCC(=O)N[C@H](CO)[C@H](O)c1ccc([N+](=O)[O-])cc1`, the Activity was 120% with MCF7 [1]; “Dose-dependent effect” in the experiment on MCF7 [2]; 98% in the experiment with MCF7 [4]; 50% in the experiment with MCF7 [5]; 200% in the experiment with MCF7 [6]. 12.1 µM corresponded to half-maximal inhibition in the experiment on MCF7 [2] (IC50). The compound also came in with an inhibition in experiment [3] of 5%.
Regarding `CCCCCCCCCCCCCCN[C@H](CO)[C@H](O)c1ccc([N+](=O)[O-])cc1.Cl`, the Activity was 200% with MCF7 [1]; 160% in the experiment on MCF7 [7]; 90% in the experiment on MCF7 [8]; “Dose-dependent effect” with MCF7 [2]; 30% in the experiment on MCF7 [5]; 220% in the experiment on MCF7 [6]. Besides, the results for the IC50 in the experiment on MCF7 [2] and with MCF7 [9] were 4.29 µM and 5 µM, respectively. This compound came in with an inhibition in experiment [10] of 35%.
As for `O=C(CCCCCCCCCCCn1ccnc1)N[C@H](CO)[C@H](O)c1ccc([N+](=O)[O-])cc1`, the Activity in the experiment on MCF7 [1] was 120%; in the experiment with MCF7 [2] it was “Dose-dependent effect”; in the experiment on MCF7 [4], 98%; with MCF7 [5], 50%; in the experiment with MCF7 [6] it was 200%. Moreover, in the experiment with MCF7 [2], the IC50 is 14.8 µM.
As to `CCCCCCCCCCCCCC(=O)N[C@H](CO)[C@H](O)c1ccc([N+](=O)[O-])cc1`, the Activity in the experiment on MCF7 [1] is 135%; with MCF7 [7], 135%; in the experiment with MCF7 [11] it was 135%; with MCF7 [12], 135%; in the experiment with MCF7 [13], 140%; in the experiment with MCF7 [2] it was “Dose-dependent effect”. In the experiment on MCF7 [6], this compound gave an Activity of 135%. Also, the outcome (in the experiment on MCF7 [8]; in experiment [10]) was inactive. The IC50 with MCF7 [2] turned out to be 19.6 µM. Also, the inhibition in experiment [3] was 90%.
`CN(C)CCCCCCCCCCCC(=O)N[C@H](CO)[C@H](O)c1ccc([N+](=O)[O-])cc1`: the Activity in the experiment on MCF7 [1] is 143%; in the experiment with MCF7 [14], 175%; with MCF7 [2], “Dose-dependent effect”; with MCF7 [16] it was 10%; in the experiment with MCF7 [18] it was “Dose-dependent effect”; with MCF7 [5], 50%. The Activity with MCF7 [6] turned out to be 300%. For the same compound, the concentration for half-maximal inhibition (IC50) stood at 10.2 µM in the experiment on MCF7 [2] and 7.2 µM with MCF7 [15]. The outcome with MCF7 [17] was inactive. In addition, the inhibition in experiment [3] is 55%; in [10] it was 65%.
For the compound `O=C(CCCCCCCCCCCN1CCOCC1)N[C@H](CO)[C@H](O)c1ccc([N+](=O)[O-])cc1`, the Activity was 120% in the experiment on MCF7 [1]; “Dose-dependent effect” in the experiment on MCF7 [2]; 98% in the experiment with MCF7 [4]; 50% in the experiment with MCF7 [5]; 200% in the experiment on MCF7 [6]. In the experiment with MCF7 [2], this compound yielded an IC50 of 49.9 µM. Besides, the inhibition in [3] turned out to be 5%.
Consider `NCCCCCCCCCCCC(=O)N[C@H](CO)[C@H](O)c1ccc([N+](=O)[O-])cc1`, for which the Activity with MCF7 [1] was 120%; in the experiment on MCF7 [2] it was “Dose-dependent effect”; in the experiment with MCF7 [4], 98%; in the experiment with MCF7 [5], 50%; with MCF7 [6] it was 200%. Also, in the experiment on MCF7 [2], the IC50 turned out to be 6.43 µM.
`CNCCCCCCCCCCCC(=O)N[C@H](CO)[C@H](O)c1ccc([N+](=O)[O-])cc1`: the Activity with MCF7 [1] is 120%; with MCF7 [2] it was “Dose-dependent effect”; with MCF7 [4], 98%; in the experiment with MCF7 [5] it was 50%; in the experiment with MCF7 [6] it was 200%. The same compound gave an IC50 with MCF7 [2] of 15.5 µM.
